Data: ChEMBL document CHEMBL3046583, “Design, synthesis, and insecticidal activity of novel pyrazole derivatives containing α-hydroxymethyl-N-benzyl carboxamide, α-chloromethyl-N-benzyl carboxamide, and 4,5-dihydrooxazole moieties” (2012)
Active and inactive are the calls of the source. The calls are words filed in the database; no cut-off is given here.

Key:
Culex pipiens pallens [1] = assay: Larvicidal activity against Culex pipiens pallens (mosquito) at 1 mg/kg; type: functional
Tetranychus cinnabarinus [2] = assay: Acaricidal activity against Tetranychus cinnabarinus (carmine spider mite) eggs at 600 mg/kg by leaf dip method; type: functional, Egg
Culex pipiens pallens [3] = assay: Larvicidal activity against Culex pipiens pallens (mosquito) at 5 mg/kg; type: functional
Helicoverpa armigera [4] = assay: Stomach toxicity against third-instars Helicoverpa armigera assessed as larvicidal activity at 55 mg/kg at 25 +/- 1 degC after 3 days; type: functional
Procedure, shortened: (§1)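 Diet-incorporation assay on third-instar larvae. Samples dissolved in acetone to the desired final concentrations; 3 mL of test solution mixed evenly into about 27 g of prepared feed, then dispensed into 24-well plates. Run in triplicate at 25 ± 1 °C. Dead/alive scoring 3 days after treatment; mortality corrected by Abbott's formula on a 0–100 scale.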

Tetranychus cinnabarinus [5] = assay: Acaricidal activity against Tetranychus cinnabarinus (carmine spider mite) adults at 600 mg/kg by leaf dip method; type: functional
Plutella xylostella [6] = assay: Stomach toxicity against Plutella xylostella (diamondback moth) assessed as larvicidal activity at 600 mg/kg by leaf dip method; type: functional
Tetranychus cinnabarinus [7] = assay: Acaricidal activity against Tetranychus cinnabarinus (carmine spider mite) eggs at 200 mg/kg by leaf dip method; type: functional, Egg
Tetranychus cinnabarinus [8] = assay: Acaricidal activity against Tetranychus cinnabarinus (carmine spider mite) larvae at 600 mg/kg by leaf dip method; type: functional
Culex pipiens pallens [9] = assay: Larvicidal activity against Culex pipiens pallens (mosquito); type: functional
Culex pipiens pallens [10] = assay: Larvicidal activity against Culex pipiens pallens (mosquito) at 0.5 mg/kg; type: functional
Plutella xylostella [11] = assay: Stomach toxicity against Plutella xylostella (diamondback moth) assessed as larvicidal activity at 200 mg/kg by leaf dip method; type: functional
Tetranychus cinnabarinus [12] = assay: Acaricidal activity against Tetranychus cinnabarinus (carmine spider mite) adults at 200 mg/kg by leaf dip method; type: functional
Culex pipiens pallens [13] = assay: Larvicidal activity against Culex pipiens pallens (mosquito) at 2 mg/kg; type: functional
Helicoverpa armigera [14] = assay: Stomach toxicity against third-instars Helicoverpa armigera assessed as larvicidal activity at 110 mg/kg at 25 +/- 1 degC after 3 days; type: functional; procedure, shortened: as §1
Helicoverpa armigera [15] = assay: Stomach toxicity against third-instars Helicoverpa armigera assessed as larvicidal activity at 11 mg/kg at 25 +/- 1 degC after 3 days; type: functional; procedure, shortened: as §1
Aphis craccivora [16] = assay: Larvicidal activity against Aphis craccivora (cowpea aphid) at 600 mg/kg by leaf dip method; type: functional
Tetranychus cinnabarinus [17] = assay: Acaricidal activity against Tetranychus cinnabarinus (carmine spider mite) larvae at 200 mg/kg by leaf dip method; type: functional
Helicoverpa armigera [18] = assay: Stomach toxicity against third-instars Helicoverpa armigera assessed as larvicidal activity at 22 mg/kg at 25 +/- 1 degC after 3 days; type: functional; procedure, shortened: as §1
Aphis craccivora [19] = assay: Larvicidal activity against Aphis craccivora (cowpea aphid) at 200 mg/kg by leaf dip method; type: functional
Helicoverpa armigera [20] = assay: Stomach toxicity against third-instars Helicoverpa armigera assessed as larvicidal activity at 5.5 mg/kg at 25 +/- 1 degC after 3 days; type: functional; procedure, shortened: as §1
Helicoverpa armigera [21] = assay: Stomach toxicity against third-instars Helicoverpa armigera assessed as larvicidal activity at 25 +/- 1 degC after 3 days; type: functional; procedure, shortened: as §1
Plutella xylostella [22] = assay: Antifeedant activity against Plutella xylostella (diamondback moth) at 200 to 600 mg/kg by leaf dip method; type: functional, organism-based

CCc1cc(C(=O)NC(CCl)c2ccc(Oc3ccccc3)cc2)n(C)n1 (stereo not drawn)
Activity (Culex pipiens pallens [1]): 100%
Activity (Tetranychus cinnabarinus [2]): 50%
Activity (Culex pipiens pallens [3]): 100%
Activity (Helicoverpa armigera [4]): 100%
Activity (Tetranychus cinnabarinus [5]): 50%
Activity (Plutella xylostella [6]): 45%
Activity (Tetranychus cinnabarinus [7]): 40%
Activity (Tetranychus cinnabarinus [8]): 40%
LC50 (Culex pipiens pallens [9]): 0.35 mg/kg
Activity (Culex pipiens pallens [10]): 60%
Activity (Plutella xylostella [11]): 30%
Activity (Tetranychus cinnabarinus [12]): 0%
Activity (Culex pipiens pallens [13]): 100%
Activity (Helicoverpa armigera [14]): 100%
Activity (Helicoverpa armigera [15]): 0%
Activity (Aphis craccivora [16]): 100%
Activity (Tetranychus cinnabarinus [17]): 30%
Activity (Helicoverpa armigera [18]): 40%
Activity (Aphis craccivora [19]): 95%

CCc1nn(C)c(C(=O)NCc2ccc(Oc3ccc(C)cc3)cc2)c1Cl [TOLFENPYRAD]
Activity (Helicoverpa armigera [4]): 100%
Activity (Helicoverpa armigera [20]): 70%
Activity (Plutella xylostella [6]): 100%
LC50 (Helicoverpa armigera [21]): 2.47 mg/kg
Activity (Plutella xylostella [11]): 100%
Activity (Helicoverpa armigera [14]): 100%
Activity (Helicoverpa armigera [15]): 100%
Activity (Helicoverpa armigera [18]): 100%

CCc1nn(C)c(C(=O)NC(CCl)c2ccc(Oc3ccccc3)cc2)c1Cl (stereo not drawn)
Activity (Culex pipiens pallens [1]): 60%
Activity (Tetranychus cinnabarinus [2]): 20%
Activity (Culex pipiens pallens [3]): 100%
Activity (Plutella xylostella [22]): Active
Activity (Helicoverpa armigera [4]): 100%
Activity (Tetranychus cinnabarinus [5]): 0%
Activity (Helicoverpa armigera [20]): 40%
Activity (Plutella xylostella [6]): 90%
Activity (Tetranychus cinnabarinus [7]): 0%
Activity (Tetranychus cinnabarinus [8]): 30%
Activity (Culex pipiens pallens [10]): 0%
Activity (Plutella xylostella [11]): 60%
Activity (Culex pipiens pallens [13]): 100%
Activity (Helicoverpa armigera [14]): 100%
Activity (Helicoverpa armigera [15]): 80%
Activity (Aphis craccivora [16]): 100%
Activity (Tetranychus cinnabarinus [17]): 20%
Activity (Helicoverpa armigera [18]): 100%
Activity (Aphis craccivora [19]): 80%

CCCCCOc1ccc(C2COC(c3c(Cl)c(CC)nn3C)=N2)cc1 (stereo not drawn)
Activity (Culex pipiens pallens [1]): 0%
Activity (Tetranychus cinnabarinus [2]): 40%
Activity (Culex pipiens pallens [3]): 100%
Activity (Plutella xylostella [22]): Active
Activity (Helicoverpa armigera [4]): 100%
Activity (Tetranychus cinnabarinus [5]): 20%
Activity (Helicoverpa armigera [20]): 30%
Activity (Plutella xylostella [6]): 70%
Activity (Tetranychus cinnabarinus [7]): 20%
Activity (Tetranychus cinnabarinus [8]): 15%
Activity (Plutella xylostella [11]): 30%
Activity (Tetranychus cinnabarinus [12]): 15%
Activity (Culex pipiens pallens [13]): 50%
Activity (Helicoverpa armigera [14]): 100%
Activity (Helicoverpa armigera [15]): 80%
Activity (Aphis craccivora [16]): 100%
Activity (Tetranychus cinnabarinus [17]): 0%
Activity (Helicoverpa armigera [18]): 100%
Activity (Aphis craccivora [19]): 90%

CCc1nn(C)c(C2=NC(c3ccc(C(C)(C)C)cc3)CO2)c1Cl (stereo not drawn)
Activity (Culex pipiens pallens [1]): 50%
Activity (Tetranychus cinnabarinus [2]): 20%
Activity (Culex pipiens pallens [3]): 100%
Activity (Helicoverpa armigera [4]): 100%
Activity (Tetranychus cinnabarinus [5]): 30%
Activity (Helicoverpa armigera [20]): 40%
Activity (Plutella xylostella [6]): 50%
Activity (Tetranychus cinnabarinus [7]): 0%
Activity (Tetranychus cinnabarinus [8]): 45%
Activity (Culex pipiens pallens [10]): 0%
Activity (Plutella xylostella [11]): 30%
Activity (Tetranychus cinnabarinus [12]): 10%
Activity (Culex pipiens pallens [13]): 100%
Activity (Helicoverpa armigera [14]): 100%
Activity (Helicoverpa armigera [15]): 70%
Activity (Aphis craccivora [16]): 90%
Activity (Tetranychus cinnabarinus [17]): 30%
Activity (Helicoverpa armigera [18]): 100%
Activity (Aphis craccivora [19]): 50%

CCc1cc(C(=O)NC(CCl)c2ccc(C(C)(C)C)cc2)n(C)n1 (stereo not drawn)
Activity (Tetranychus cinnabarinus [2]): 80%
Activity (Culex pipiens pallens [3]): 60%
Activity (Helicoverpa armigera [4]): 100%
Activity (Tetranychus cinnabarinus [5]): 30%
Activity (Helicoverpa armigera [20]): 60%
Activity (Plutella xylostella [6]): 30%
LC50 (Helicoverpa armigera [21]): 3.33 mg/kg
Activity (Tetranychus cinnabarinus [7]): 40%
Activity (Tetranychus cinnabarinus [8]): 20%
Activity (Plutella xylostella [11]): 15%
Activity (Tetranychus cinnabarinus [12]): 0%
Activity (Culex pipiens pallens [13]): 0%
Activity (Helicoverpa armigera [14]): 100%
Activity (Helicoverpa armigera [15]): 90%
Activity (Aphis craccivora [16]): 80%
Activity (Tetranychus cinnabarinus [17]): 0%
Activity (Helicoverpa armigera [18]): 100%
Activity (Aphis craccivora [19]): 65%

CCc1cc(C2=NC(c3ccc(C(C)(C)C)cc3)CO2)n(C)n1 (stereo not drawn)
Activity (Culex pipiens pallens [1]): 0%
Activity (Tetranychus cinnabarinus [2]): 100%
Activity (Culex pipiens pallens [3]): 100%
Activity (Plutella xylostella [22]): Active
Activity (Helicoverpa armigera [4]): 100%
Activity (Tetranychus cinnabarinus [5]): 100%
Activity (Plutella xylostella [6]): 60%
Activity (Tetranychus cinnabarinus [7]): 95%
Activity (Tetranychus cinnabarinus [8]): 90%
Activity (Plutella xylostella [11]): 45%
Activity (Tetranychus cinnabarinus [12]): 95%
Activity (Culex pipiens pallens [13]): 60%
Activity (Helicoverpa armigera [14]): 100%
Activity (Helicoverpa armigera [15]): 0%
Activity (Aphis craccivora [16]): 98%
Activity (Tetranychus cinnabarinus [17]): 80%
Activity (Helicoverpa armigera [18]): 40%
Activity (Aphis craccivora [19]): 90%

CCc1nn(C)c(C2=NC(c3ccc(Oc4ccccc4)cc3)CO2)c1Cl (stereo not drawn)
Activity (Culex pipiens pallens [1]): 0%
Activity (Tetranychus cinnabarinus [2]): 0%
Activity (Culex pipiens pallens [3]): 100%
Activity (Helicoverpa armigera [4]): 100%
Activity (Tetranychus cinnabarinus [5]): 0%
Activity (Helicoverpa armigera [20]): 60%
Activity (Plutella xylostella [6]): 90%
LC50 (Helicoverpa armigera [21]): 2.8 mg/kg
Activity (Tetranychus cinnabarinus [8]): 25%
Activity (Plutella xylostella [11]): 20%
Activity (Culex pipiens pallens [13]): 60%
Activity (Helicoverpa armigera [14]): 100%
Activity (Helicoverpa armigera [15]): 90%
Activity (Aphis craccivora [16]): 90%
Activity (Tetranychus cinnabarinus [17]): 0%
Activity (Helicoverpa armigera [18]): 100%
Activity (Aphis craccivora [19]): 60%

CCc1nn(C)c(C(=O)NC(CCl)c2ccc(Cl)cc2)c1Cl (stereo not drawn)
Activity (Culex pipiens pallens [1]): 50%
Activity (Tetranychus cinnabarinus [2]): 10%
Activity (Culex pipiens pallens [3]): 100%
Activity (Plutella xylostella [22]): Active
Activity (Helicoverpa armigera [4]): 100%
Activity (Tetranychus cinnabarinus [5]): 0%
Activity (Helicoverpa armigera [20]): 40%
Activity (Plutella xylostella [6]): 70%
Activity (Tetranychus cinnabarinus [7]): 0%
Activity (Tetranychus cinnabarinus [8]): 0%
Activity (Culex pipiens pallens [10]): 0%
Activity (Plutella xylostella [11]): 60%
Activity (Culex pipiens pallens [13]): 100%
Activity (Helicoverpa armigera [14]): 100%
Activity (Helicoverpa armigera [15]): 70%
Activity (Aphis craccivora [16]): 80%
Activity (Helicoverpa armigera [18]): 100%
Activity (Aphis craccivora [19]): 50%

CCc1nn(C)c(C(=O)NCc2ccc(C(C)(C)C)cc2)c1Cl [TEBUFENPYRAD]
Activity (Culex pipiens pallens [1]): 70%
Activity (Tetranychus cinnabarinus [2]): 100%
Activity (Culex pipiens pallens [3]): 100%
Activity (Tetranychus cinnabarinus [5]): 100%
Activity (Tetranychus cinnabarinus [7]): 100%
Activity (Tetranychus cinnabarinus [8]): 100%
LC50 (Culex pipiens pallens [9]): 0.61 mg/kg
Activity (Culex pipiens pallens [10]): 0%
Activity (Tetranychus cinnabarinus [12]): 100%
Activity (Culex pipiens pallens [13]): 100%
Activity (Aphis craccivora [16]): 100%
Activity (Tetranychus cinnabarinus [17]): 100%
Activity (Aphis craccivora [19]): 100%
